Only some compounds are listed: those with a hit (about 2.4% of all), similar ones and a draw of the others.
TCR-CD3 inh: inhibitors of human TCR-CD3 interaction, primary screen, biochemical, fluorescence, TAMRA-labeled TCR probe | inhibition, % at 9.4 µM | 360,000 compounds, 0.37% hits | AID 651800, 2012 | T-cell receptor (TCR); in the data active means inhibition above about 19%;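 further: recombinant mutant TCR 2C K166C tagged with TAMRA read by polarization; 0% = receptor in buffer alone and 100% = receptor with positive control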
TDP2 inh: human TDP2 enzyme inhibitors, primary screen, biochemical, epi absorbance, recombinant enzyme; Tyrosyl-DNA phosphodiesterase 2 (Homo sapiens), O95551; T5PNP hydrolysis, p-nitrophenol absorbance 415 nm; inhibition, % at 12.8 µM; 370,000 compounds, 0.34% hits; AID 720702, 2013;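 active means inhibition above the mean of all tested compounds plus 3 SD, set per campaign, cut at about 25% in these data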;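 further: 0% = DMSO with enzyme and 100% = buffer with substrate but no TDP2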
Target sequence (O95551 whole entry, looked up): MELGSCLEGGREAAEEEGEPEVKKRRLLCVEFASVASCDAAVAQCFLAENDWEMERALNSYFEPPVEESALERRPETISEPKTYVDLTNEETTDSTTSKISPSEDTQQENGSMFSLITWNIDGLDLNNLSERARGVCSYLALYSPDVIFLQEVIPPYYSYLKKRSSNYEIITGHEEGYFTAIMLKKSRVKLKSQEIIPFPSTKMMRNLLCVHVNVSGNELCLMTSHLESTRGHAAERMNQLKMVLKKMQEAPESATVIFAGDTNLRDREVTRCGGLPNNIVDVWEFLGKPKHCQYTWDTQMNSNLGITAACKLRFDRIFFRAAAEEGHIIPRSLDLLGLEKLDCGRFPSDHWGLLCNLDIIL
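test system = human TDP2 enzyme | input = TDP2 enzyme at 120 nM final | medium = 50 mM Tris-HCl pH 7.5 with Mg2+, KCl, DTT, BSA | also added = T5PNP substrate, 5 mM | times = 2 h at 37 °C | technique = epi absorbance | benchmarks = high control without enzyme, low control DMSO plus TDP2 | replication = each compound tested once, singlicate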
SIAE inh: human SIAE inhibitors, primary screen, biochemical, fluorescence polarization, FP-Rh probe, 1536-well HTS | inhibition, % at 9.66 µM | SIAE FP-Rh probe binding | 370,000 compounds, 0.69% hits | Sialate O-acetylesterase (Homo sapiens), Q9HAT2;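 active means inhibition above a cutoff: mean of compounds within the control limits plus 3 SD of those, cut at about 17% in these data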;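 further: 0% = plate median of compound wells and 100% = probe without SIAE protein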
PAD4 FP inh: human PAD4 inhibitors, primary screen, biochemical, fluorescence polarization, 1536-well format; Protein-arginine deiminase type-4 (Homo sapiens), Q9UM07; recombinant PAD4, RCA probe fluorescence polarization; inhibition, % at 6.36 µM; 330,000 compounds, 0.41% hits;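 active means percent inhibition above a cutoff equal to the mean of all tested compounds plus 3 SD, cut at about 15% in these data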;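 further: 0% = PAD4 with RCA probe and DMSO and 100% = probe without PAD4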
GSTO1 counter: inhibitors of recombinant GSTO1, primary screen, counter-screen for RBBP9 inhibitor project, biochemical, fluorescence polarization. Glutathione S-transferase omega-1 (Homo sapiens), P78417. inhibition, % at 5.96 µM. 300,000 compounds, 1.1% hits. activity-based probe fluorescence polarization;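 active means inhibition above the campaign mean inhibition plus 3 SD, cut at about 35% in these data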;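 further: 0% = GSTO1-1 with DMSO and 100% = wells lacking GSTO1-1 enzyme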
Target sequence (P78417 whole entry, looked up): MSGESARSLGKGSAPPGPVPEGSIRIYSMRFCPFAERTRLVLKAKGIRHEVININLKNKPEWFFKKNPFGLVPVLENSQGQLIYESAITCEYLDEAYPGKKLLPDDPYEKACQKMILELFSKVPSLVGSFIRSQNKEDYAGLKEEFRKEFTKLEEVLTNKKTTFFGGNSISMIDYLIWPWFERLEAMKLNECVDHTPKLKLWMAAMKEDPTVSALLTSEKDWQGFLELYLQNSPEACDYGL
Apaf1 inhib: inhibitors of human Apaf-1 apoptosome, primary screen, biochemical, DEVD-Rh110 fluorescence, uHTS; Apoptotic protease-activating factor 1 (Homo sapiens), O14727; reconstituted apoptosome caspase-3 activity; inhibition, % at 20 µM; 330,000 compounds, 0.71% hits; AID 489030, 2010; active means inhibition of at least 40% at 20 µM;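 further: plate controls were DMSO wells for no effect and DEVD-CHO caspase inhibitor wells for full effect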
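Assay system: Apoptosome proteins | Medium: pH 7.5 Hepes buffer with CHAPS, BSA, DTT | Also added: Cytochrome c and DEVD-Rh110 substrate | Times: 30 min plus 50 min, RT | Detection: Rhodamine 110 fluorescence at Ex 480/Em 540 nm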
Apaf-1 inh conf: Apaf-1 inhibitors, single-dose retest, confirmation, biochemical, fluorescence, DEVD-Rh110, 20 µM. shares compounds with Apaf1 inhib. reconstituted apoptosome, caspase-3 DEVD-Rh110 fluorescence. inhibition, % at 20 µM. 1,800 compounds, 25% hits;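 active means mean inhibition of at least 40% at 20 µM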;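 further: plate controls were DMSO wells for no effect and DEVD-CHO caspase inhibitor control wells for full effect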
Rh110 interf inh: Rh110 fluorescence interference by putative Apaf-1 inhibitors, confirmation, artefact control for Apaf-1 inhibitor project, biochemical, 20 µM. shares compounds with Apaf1 inhib. activation (fluorescence interference), % at 20 µM. 1,800 tested, under 10 active. quenched caspase reaction. AID 504615, 2011;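 active means signal rise of 40% or more at 20 µM, treated as a fluorescence artifact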
Apaf1 inh interf: fluorescence interference of Apaf-1 inhibitor hits, dose response, artefact control for Apaf-1 inhibitor project | shares compounds with Apaf1 inhib | 460 tested, under 10 active | AID 588538, 2011 | fluorescence interference counterscreen, Apaf-1 assay format | IC50, µM; call rule not given here
* marks the source's active call; other numbers are inactive results; x = no result shown.

SMILES	TCR-CD3 inh	TDP2 inh	SIAE inh	PAD4 FP inh	GSTO1 counter	Apaf1 inhib	Apaf-1 inh conf	Rh110 interf inh	others
CCOC(=O)CNCCC(=O)c1ccc(Br)cc1	-1.3	-0.1	0.9	-3.6	-2.2	58.4*	9.4	1.1
COc1cc2cccc(OC)c(=O)c2c(O)c1OC	-11.7	4.7	-0.6	3.4	-0.2	0.5	x	x
COc1ccc(C(=O)N/C(=C\c2cn(C)c3ccccc23)C(=O)N2CCN(C)CC2)cc1	-2.9	-8.4	5.8	3.3	9.7	7.2	x	x
C/C(=N\NC(=O)c1cccs1)c1c(O)cc(C)oc1=O	3.1	5.4	2.0	-2.4	-4.8	1.8	x	x
Cn1c(=O)c2c(nc(CN3CCN(Cc4ccccc4)CC3)n2Cc2cccc(Cl)c2)n(C)c1=O	-2.9	-1.2	-7.7	-3.8	6.5	23.5	x	x
COc1cccc(-c2csc(N3CCN(C(=O)C4CCCCC4)CC3)n2)c1	3.1	10.9	2.8	-5.1	3.0	15.8	x	x
COc1ccc2nc(C)cc(N/N=C/c3ccccc3)c2c1	x	x	x	2.6	x	50.3*	3.7	6.9
COCCNC(=O)CN(c1cccc(OC)c1)S(=O)(=O)c1ccc(C)cc1	1.6	7.0	1.0	-2.7	-1.8	57.1*	15.7	0.4
CCCCc1c(C)c(C#N)c2[nH]c3ccccc3n2c1=O	2.5	1.9	5.8	-6.1	-142.3	45.3*	49.8*	7.5	Apaf1 inh interf=>100
O=C(c1ccc(-c2ccccc2Cl)o1)N1CCCC(C(F)(F)F)C1 (stereo not given)	-3.9	-11.4	-1.9	-0.7	x	41.4*	27.2	3.1
Cc1ccc(-c2nn3c(C)nnc3c3ccccc23)cc1S(=O)(=O)NC(C)c1ccccc1 (stereo not given)	-7.7	0.1	4.3	-0.4	-8.7	56.6*	61.5*	8.2	Apaf1 inh interf=>100
O=C(c1cccc(S(=O)(=O)NCc2ccccc2)c1)N1CCN(c2cccc(C(F)(F)F)c2)CC1	-1.1	-6.5	-10.0	3.3	-5.4	44.1*	39.8	1.6
Cc1[nH]c2ccccc2c1CC(=O)Nc1ccc(Nc2cccnc2)c(-c2ccc(F)c(F)c2)c1	3.7	4.6	16.6	x	x	x	x	x
CN(C)CCN(C(=O)c1cccc2ccccc12)c1nc2cc3c(cc2s1)OCO3	7.4	-4.7	9.8	2.5	-11.7	51.8*	24.9	6.3
O=C(O)c1cccc(NS(=O)(=O)c2ccc3nnn(O)c3c2)c1	2.5	-2.4	2.4	-2.3	-2.2	3.5	x	x
COc1ccc(-c2nn(-c3ccccc3)cc2/C=N/O)cc1OC	3.9	10.8	-6.4	-0.6	1.4	4.0	x	x
CCn1c2ccccc2c2nnc(SCC(=O)c3c(N)n(C)c(=O)n(C)c3=O)nc21	4.5	10.7	0.9	-0.8	-1.1	54.0*	12.2	8.5
CCN(CC)CCOC(=O)c1ccc(N/C=C(/C#N)c2nc(-c3cccc(OC)c3)cs2)cc1	-1.7	0.4	-2.8	-6.1	-3.4	55.4*	7.1	2.6
CCCCCc1cc(=O)oc2c(C(CCN3CCCC(C)C3)c3ccc(OC)cc3)c(OC)cc(OC)c12 (stereo not given)	0.9	-11.3	3.0	-0.8	1.1	65.5*	34.3	16.2
COc1cccc(-c2sc3ccccc3c2-c2ccc(OCCN3CCCCC3)cc2)c1	x	x	x	-2.7	x	64.4*	7.6	13.7
COc1cc2nc(N3CCNCC3)nc(N)c2cc1OC	-6.4	11.0	-6.2	6.1	3.8	60.7*	65.9*	4.3	Apaf1 inh interf=>100
CCOC(=O)c1[nH]c(=O)c2ccccc2c1O	-0.3	16.0	5.7	7.9	26.3	75.3*	25.8	3.6
Cc1nn(CC(=O)NC2CCCCC2)c(C)c1[N+](=O)[O-]	0.0	2.8	2.2	x	x	x	x	x
CC(NC(=O)C1CCN(C(=O)c2cccs2)CC1)c1ccc(S(N)(=O)=O)cc1 (stereo not given)	-2.2	5.9	-1.0	-2.6	x	62.1*	34.8	11.5
NS(=O)(=O)c1ccc(NC(=O)CSC2=NC(=O)C(c3ccccc3)C(=O)N2)cc1 (stereo not given)	2.5	0.9	-4.8	13.8	10.1	-4.0	x	x
CCCN=Cc1sc2ccc(OCC)cc2c1O	-7.7	-8.5	-0.3	8.7	7.8	-3.4	x	x
CC(=O)c1cccc(NC(=O)C2C3CCC(C3)C2C(=O)O)c1 (stereo not given)	-7.3	-10.0	3.3	-4.5	0.8	-5.8	x	x
COc1ccc2c(c1)c(C(=O)N/N=C/c1ccc(Cl)cc1)c(C)n2C	-2.7	-4.4	7.3	1.0	12.4	5.6	x	x
CC(C)[C@H](CN1CCC[C@H]1CN1C(N)=NC[C@H]1C(C)C)N1C[C@@H](Cc2ccccc2)N(CCCC2CCCC2)C1=N	x	x	x	-1.7	x	63.1*	5.7	-0.2
CC(C)CCNC(=O)C(Cc1ccccc1)NS(=O)(=O)c1ccc2c(c1)c(=O)n(C)c(=O)n2C (stereo not given)	0.4	5.7	-0.9	0.3	-0.4	5.6	x	x

Assay outcomes: PubChem BioAssay, several laboratories
